The source of these data is PubChem BioAssay.

Active and inactive are the calls of the source.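 The calls were made as follows, unless noted: active = visual image review flags a hit and inhibition of aggregation exceeds 20%; inconclusive = visual hit but inhibition at or below 20%; inactive = no hit on visual image review.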

Assay [1] can be described thus: inhibitors of TNFa-induced NFkB p65 translocation, primary screen, imaging, HUVEC, MLSMR starter and 10KST1 sets (AID 438;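 active = inhibition above 20% together with a positive visual image hit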;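 also: compound added about 3h40 before a 20 min TNFalpha stimulation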;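 as to inhibition: signal is the nuclear over cytoplasmic p65 intensity ratio per well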). To be noted: HUVEC TNFa-induced p65 nuclear translocation; cell count: measured here: nuclei count (cytotoxicity indicator), at 2.08 µM; inhibition: at 2 µM, stronger effect = higher value, 0% TNFa-plus-vehicle, 100% no-TNFa wells.
Assay [2] is described as follows: inhibitors of mutant huntingtin aggregation, primary screen, imaging, exon1htt(103Q)mCFP cells, high-content imaging (AID 483).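 Also: compound exposure lasted 3 days before fixation.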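 As to nuclei count: percent of the per-plate median nuclei count of sample wells.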 To be noted: exon1htt(103Q)mCFP cell line, aggregate imaging, at 2 µM; inhibition of aggregation: stronger effect = higher value; nuclei count: measured here: cell count, toxicity.
The nature of assay [3]: inhibitors of E-selectin induction by TNFa, primary screen, imaging, HUVEC, immunofluorescence, MLSMR starter and 10KST1 sets (AID 487;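 active = visually confirmed hit in the image check and inhibition above 20%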;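 as to inhibition: signal is fraction of cell area covered by stained E-selectin grains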;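 as to nuclei count: 100% = median nuclei count of all wells on the same plate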). The following applies: HUVEC TNFalpha-induced E-selectin immunofluorescence imaging, at 2 µM; inhibition: stronger effect = higher value; nuclei count: measured here: cell number, toxicity.
In assay [4] the target is Voltage-gated potassium channel subunit beta-2 (Rattus norvegicus) (UniProt P62483). The assay can be described thus: KvBeta enzyme negative modulators, primary screen, biochemical, NADPH fluorescence (AID 622;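 active = fluorescence slope higher than the sample average by over 3 SD, cut at about -0.22 in these data, passing the limit was not always enough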;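 also: slope of raw intensity against log time taken from 70 to 1610 s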). To be noted: recombinant KvBeta, 4-cyanobenzaldehyde reduction, at 10 µM, stronger effect = higher value.
For assay [5] the target is unchanged. Description: KvBeta positive modulators, primary screen, biochemical, NADPH fluorescence (AID 623;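 active = NADPH fluorescence slope more negative than the mean of all samples by about 3 SD, 99.7% confidence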;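 also: fluorescence intensity change per second fitted from 20 to 320 s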). The following applies: Recombinant KvBeta, NADPH fluorescence decrease slope, 10 min; at 10 µM; stronger effect = lower value.
Assay [6] addresses Muscarinic acetylcholine receptor M4 (Homo sapiens) (UniProt P08173). Description: compounds altering M4/GIRK thallium flux, either direction, primary screen, M4 allosteric agonist project, cell-based, HEK293 M4/GIRK, BTC-AM (AID 625;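 active = fluorescence slope after compound addition differing from the mean of all tested samples at 99.7% confidence, mostly higher but some lower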;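 also: thallium influx through GIRK channels coupled to M4 in HEK293 cells with BTC-AM dye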). The following applies: at 10 µM, actives lie on both sides. In outline: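 System: HEK293 cells with M4 receptor and GIRK channels | Incubation: Cells overnight at 37 °C, BTC-AM loading 1 h, reads 2 min total | Technique: Kinetic BTC-AM fluorescence sampled at 1 Hz, 10 s pre-addition baseline | Measure: Post-addition slope, 15–24 s, of baseline-normalized fluorescence | Control set: Carbachol positive, DMSO negative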

The nature of assay [7]: inhibitors of Sendai virus-induced IRF3 signaling, primary screen, TLR/RLR signaling modifier project, cell-based, Sendai virus stimulus, luciferase, 10K MLSCN set (AID 602276;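 active = inhibition at or above 50% at 10 µM; inactive = inhibition below 50%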;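 also: firefly luciferase from ISG56 promoter only with Renilla not read in this screen; 0% = Sendai virus plus DMSO and 100% = medium plus DMSO without virus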). The following applies: HEK293 RL24 IRF3 luciferase reporter, at 10 µM, stronger effect = higher value.
Assay [8] in a line: inhibitors of poly I:C-induced TLR3 signaling, primary screen, cell-based, poly I:C stimulus, luciferase, 10K MLSCN set (AID 602277;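 active = inhibition of the reporter signal at or above 50%; inactive = inhibition below 50%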). The following applies: HEK293-TLR3 RL24 IRF3 luciferase reporter, at 10 µM, stronger effect = higher value. For orientation: A reporter such as luciferase makes a cellular process visible.

Chain of Muscarinic acetylcholine receptor M4 (Homo sapiens) (P08173 whole entry, looked up): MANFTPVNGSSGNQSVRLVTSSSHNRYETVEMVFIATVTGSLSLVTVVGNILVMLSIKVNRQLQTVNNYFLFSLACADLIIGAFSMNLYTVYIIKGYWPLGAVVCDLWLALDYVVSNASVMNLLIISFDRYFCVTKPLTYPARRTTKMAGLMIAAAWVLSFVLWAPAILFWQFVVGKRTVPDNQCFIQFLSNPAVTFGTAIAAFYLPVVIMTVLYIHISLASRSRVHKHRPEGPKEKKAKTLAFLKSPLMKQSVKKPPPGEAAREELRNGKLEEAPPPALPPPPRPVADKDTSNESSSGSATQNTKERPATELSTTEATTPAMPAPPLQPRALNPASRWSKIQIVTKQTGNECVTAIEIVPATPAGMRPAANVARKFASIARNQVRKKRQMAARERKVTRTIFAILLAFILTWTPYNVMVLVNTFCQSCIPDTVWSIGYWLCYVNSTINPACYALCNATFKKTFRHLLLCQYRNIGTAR
Chain of Voltage-gated potassium channel subunit beta-2 (Rattus norvegicus) (P62483 whole entry, looked up): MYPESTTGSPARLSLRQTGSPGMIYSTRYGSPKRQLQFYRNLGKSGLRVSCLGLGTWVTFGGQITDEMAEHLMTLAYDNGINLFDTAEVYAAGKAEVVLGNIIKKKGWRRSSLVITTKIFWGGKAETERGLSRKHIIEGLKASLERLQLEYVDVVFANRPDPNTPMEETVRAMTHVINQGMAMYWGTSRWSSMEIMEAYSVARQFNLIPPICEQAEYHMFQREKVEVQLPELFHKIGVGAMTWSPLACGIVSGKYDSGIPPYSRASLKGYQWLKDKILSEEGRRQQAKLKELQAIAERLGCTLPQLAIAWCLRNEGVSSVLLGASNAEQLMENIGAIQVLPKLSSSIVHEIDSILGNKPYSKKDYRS

In general, inhibition refers to the change of the read-out against control, counted positive when it falls. Take `O=C(CCN1CCN(C(=O)c2ccco2)CC1)Nc1ccc(F)cc1`: the cell count in assay [1] was 356. Further, the inhibition in assay [1] was -2.6% (inactive); in assay [3], -78.7% (inactive); in assay [7], 11.5% (inactive); in assay [8], 20.2% (inactive). For the same molecule, the inhibition of aggregation in assay [2] was -11.1% (inactive). The values for the nuclei count in assay [2] and in assay [3] were 87.1% and 108%, respectively. For the same molecule, the fluorescence slope is -0.459 (inactive) in assay [4] and 0.00658 (inactive) in assay [6]. Also, in assay [5], the NADPH fluorescence slope is 0.000122 (inactive).
Regarding `COC(=O)C1=C(C)N(c2ccc(C(=O)OC)cc2)C(=O)C1`, the cell count in assay [1] worked out at 734. The inhibition is 4% (inactive) in assay [1], 23.7% (inactive) in assay [3], 16.3% (inactive) in assay [7] and 6.55% (inactive) in assay [8]. In addition, the inhibition of aggregation in assay [2] is -26.4% (inactive). For the same molecule, the nuclei count in assay [2] was determined as 87.2%; in assay [3] it was 105%. The fluorescence slope in assay [4] was -0.567 (inactive); in assay [6] it was 0.00678 (inactive). Also, the NADPH fluorescence slope in assay [5] is -4e-05 (inactive).
As for `CC(C)N(C(=O)COC(=O)c1ccc(O)cc1)C(C)C`, the cell count in assay [1] is 467. Besides, the inhibition in assay [1] was 1% (inactive); in assay [3], -8.7% (inactive); in assay [7], 17.3% (inactive); in assay [8] it was 14.3% (inactive). Also, the inhibition of aggregation in assay [2] was 12.6% (inactive). Also, the nuclei count was 112% in assay [2] and 121% in assay [3]. Further, the fluorescence slope in assay [4] is -0.553 (inactive); in assay [6], 0.00574 (inactive). Besides, the NADPH fluorescence slope in assay [5] was -3.1e-05 (inactive).
For `CC1(C)Cc2noc(N)c2C(C)(C)N1OC(=O)c1ccccc1`, the cell count in assay [1] came out at 322. Further, the inhibition in assay [1] is 2.4% (inactive); in assay [3] it was -48.1% (inactive); in assay [7] it was -2.74% (inactive); in assay [8] it was 5.08% (inactive). The inhibition of aggregation in assay [2] is 1.8% (inactive). Moreover, the nuclei count in assay [2] came out at 99%; in assay [3], 126%. Also, the fluorescence slope is -0.463 (inactive) in assay [4] and 0.00527 (inactive) in assay [6]. Also, in assay [5], the NADPH fluorescence slope was 1.8e-05 (inactive).
`N#Cc1cnc2sc3ccccc3n2c1=N`: the cell count in assay [1] was found to be 332. Also, the inhibition in assay [1] was -12.6% (inactive); in assay [3], -14.8% (inactive); in assay [7], -9.74% (inactive); in assay [8], -37.6% (inactive). Further, the inhibition of aggregation in assay [2] was 5.1% (inactive). Also, the results for the nuclei count in assay [2] and in assay [3] were 119% and 106%, respectively. Further, the fluorescence slope was -0.554 (inactive) in assay [4] and 0.00378 (inactive) in assay [6]. Also, the NADPH fluorescence slope in assay [5] was 7.2e-06 (inactive).
Take `Cc1nc2nc(Cc3ccccc3)[nH]n2c(=O)c1Cc1ccccc1`: the cell count in assay [1] is 351. The inhibition was -3.3% (inactive) in assay [1], -62.2% (inactive) in assay [3], 9.12% (inactive) in assay [7] and 15.7% (inactive) in assay [8]. For the same molecule, the inhibition of aggregation in assay [2] is -11.2% (inactive). For the same molecule, the nuclei count turned out to be 97% in assay [2] and 96.1% in assay [3]. Also, the fluorescence slope was -0.576 (inactive) in assay [4] and 0.0029 (inactive) in assay [6]. The NADPH fluorescence slope in assay [5] is -4.3e-05 (inactive).
In the case of `CN1CC=C2C(C#N)=C(N)C(C#N)(C#N)C(c3cccc(Cl)c3Cl)C2C1` (centres undefined), the cell count in assay [1] came out at 566. The inhibition was -8.5% (inactive) in assay [1], -13.9% (inactive) in assay [3], 8.89% (inactive) in assay [7] and 9.8% (inactive) in assay [8]. In addition, the inhibition of aggregation in assay [2] was -7.2% (inactive). Besides, the values for the nuclei count in assay [2] and in assay [3] were 110% and 99.2%, respectively. The fluorescence slope is -0.399 (inactive) in assay [4] and 0.00362 (inactive) in assay [6]. Also, the NADPH fluorescence slope in assay [5] is -0.000109 (inactive).
As for `Cc1nc2ccc(NC(=O)N3CCC(c4ccccc4)C3)cc2nc1C` (centres undefined), in assay [1], the cell count turned out to be 551. Also, the inhibition in assay [1] was 4.3% (inactive); in assay [3] it was 20.7% (inactive); in assay [7], -0.553% (inactive); in assay [8], -40.6% (inactive). Besides, the inhibition of aggregation in assay [2] was 9.2% (inactive). Moreover, the nuclei count in assay [2] was 106%; in assay [3], 68.5%. Further, the fluorescence slope in assay [4] is -0.0383 (inactive); in assay [6], 0.00546 (inactive). In assay [5], the NADPH fluorescence slope was 9.4e-06 (inactive).
Regarding `COC(=O)C1CCN(C(=O)CSc2nnc(-c3ccncc3)o2)CC1`, in assay [1], the cell count turned out to be 682. The inhibition was -6.4% (inactive) in assay [1], -9.5% (inactive) in assay [3], -9.36% (inactive) in assay [7] and -15.6% (inactive) in assay [8]. In assay [2], the inhibition of aggregation is 22.4% (inactive). For the same molecule, the nuclei count in assay [2] is 59.8%; in assay [3], 109%. The fluorescence slope in assay [4] was -0.57 (inactive); in assay [6], 0.0106 (inactive). Moreover, the NADPH fluorescence slope in assay [5] was -5.5e-05 (inactive).
As for `COc1ccc(-n2c(COc3ccccc3)nnc2SCc2ccc(C#N)cc2)cc1`, the cell count in assay [1] came to 687. For the same molecule, the inhibition was -7.7% (inactive) in assay [1], -58.1% (inactive) in assay [3], 3.44% (inactive) in assay [7] and 19.5% (inactive) in assay [8]. Also, the inhibition of aggregation in assay [2] is -21% (inactive). In addition, the nuclei count in assay [2] turned out to be 56.4%; in assay [3], 95.8%. The fluorescence slope is -0.543 (inactive) in assay [4] and 0.00479 (inactive) in assay [6]. Besides, in assay [5], the NADPH fluorescence slope was -5.8e-05 (inactive).
As to `Cn1c2c(c(=O)n(C)c1=O)CN(CCCN1CCOCC1)CN2`, in assay [1], the cell count came out at 541. Also, the inhibition was -5% (inactive) in assay [1], 41.5% (inactive) in assay [3], 8.17% (inactive) in assay [7] and 16.9% (inactive) in assay [8]. For the same molecule, in assay [2], the inhibition of aggregation was 9.8% (inactive). Besides, the nuclei count in assay [2] turned out to be 115%; in assay [3] it was 90.5%. The fluorescence slope in assay [4] was -0.595 (inactive); in assay [6] it was 0.00524 (inactive). Besides, the NADPH fluorescence slope in assay [5] is 2.4e-05 (inactive).
With `CCn1c(SC)nc2c(c1=O)SC(C)C2` (centres undefined), in assay [1], the cell count was determined as 570. Further, the inhibition was -4.9% (inactive) in assay [1], -20.6% (inactive) in assay [3], 6.41% (inactive) in assay [7] and 15.1% (inactive) in assay [8]. Also, in assay [2], the inhibition of aggregation was -5% (inactive). The results for the nuclei count in assay [2] and in assay [3] were 112% and 118%, respectively. Moreover, the fluorescence slope in assay [4] was -0.432 (inactive); in assay [6] it was 0.00648 (inactive). Moreover, the NADPH fluorescence slope in assay [5] was -8.5e-05 (inactive).
Take `O=C(Cc1c[nH]c2ccccc12)N1CCc2ccccc21`: in assay [1], the cell count came to 236. Moreover, the inhibition in assay [1] is 2.1% (inactive); in assay [3], -28.8% (inactive); in assay [7] it was -4.15% (inactive); in assay [8] it was -44.5% (inactive). The inhibition of aggregation in assay [2] was 6.4% (inactive). Further, the results for the nuclei count in assay [2] and in assay [3] were 90% and 93.8%, respectively. Also, the fluorescence slope in assay [4] was -0.582 (inactive); in assay [6], 0.00443 (inactive). Moreover, in assay [5], the NADPH fluorescence slope was -1e-05 (inactive).
Regarding `CCCn1c2ccccc2c2nnc(SCC(=O)Nc3ncccn3)nc21`, the cell count in assay [1] came out at 696. For the same molecule, the inhibition was -4.4% (inactive) in assay [1], -10.4% (inactive) in assay [3], 12.2% (inactive) in assay [7] and 21.2% (inactive) in assay [8]. The inhibition of aggregation in assay [2] was -41% (inactive). In addition, the values for the nuclei count in assay [2] and in assay [3] were 53.5% and 98.8%, respectively. For the same molecule, the fluorescence slope in assay [4] is -0.551 (inactive); in assay [6] it was 0.00402 (inactive). The NADPH fluorescence slope in assay [5] is -1.7e-05 (inactive).
